Published values pooled from the literature.
Each line is one published result; the experiments were not run side by side.
Target: Serine/threonine-protein kinase MARK2 (MARK2, Homo sapiens, UniProt Q7KZI7)

Compound | test | system | conditions | quantity | result
Cc1nn(CC(F)(F)F)cc1Nc1nccc(NCCCNC(=O)C2CCC2)n1 | enzyme activity, inhibitor, radiometric | – | 1 µM | remaining activity | 103%
CCN1CCN(Cc2ccc(NC(=O)c3ccc(C)c(Oc4ccnc5[nH]ccc45)c3)cc2C(F)(F)F)CC1 | target engagement in cells, inhibitor, chemoproteomics | Huh-7 | 1 µM | inhibition | -10.4%
CN(C)C1CCN(CC#Cc2nn(C3CCCC3)c3nc(NCc4ccccc4)ncc23)C1 (stereo not shown) | enzyme activity, inhibitor, FRET | – | 10 µM | inhibition | 16%
COc1cc2ncnc(Nc3ccc(Oc4ccccc4)c(C)c3C)c2cc1OC | enzyme activity, inhibitor | – | 1 µM | inhibition | 6%
c1cc(CN2CCOCC2)cc(Nc2nccc(NCCc3cnc[nH]3)n2)c1 | enzyme activity, inhibitor, radiometric | – | 1 µM | remaining activity | 93%
COc1cccc2c(NCc3ccccc3)nc(-n3c(N)nc4ccccc43)nc12 | target engagement in cells, inhibitor, chemoproteomics | – | 20 mM | inhibition | -7.2%
Cc1ccc(Nc2nccc(N(C)c3ccc4c(C)n(C)nc4c3)n2)cc1S(N)(=O)=O | enzyme activity, inhibitor | – | 10 µM | inhibition | 16%
NS(=O)(=O)c1ccc(CNc2nc(Nc3cccc(NC(=O)N4CCCC4)c3)ncc2C2CC2)cc1 | enzyme activity, inhibitor, radiometric | – | 1 µM | remaining activity | 93%
CC/C(=N\NC(=O)NCc1cccc(O)c1)c1ccc(O)c(C)c1O | enzyme activity, inhibitor | – | 0.1 µM | inhibition | -5.8%
CS(=O)(=O)c1cc(C2(NC(=O)c3cncc4c3cnn4-c3ccc(F)cc3)CC2)ccn1 | cell-free assay, competition with immobilised ligand | – | 1 µM | remaining binding | 100%
C[C@@H]1CCN(C(=O)CC#N)C[C@@H]1N(C)c1ncnc2[nH]ccc12 | cell-free assay, inhibitor | – | 0.5 µM | remaining signal | 91.8%
c1ccc(CNc2nc(N3CCOc4ccccc43)nc3c2CCCC3)cc1 | target engagement in cells, inhibitor, chemoproteomics | – | 20 mM | inhibition | -11.2%
O=C(Nc1cccnn1)N1CC(C/C=C/c2cncc(Oc3ccc(C(F)(F)F)cn3)n2)C1 | cell-free assay, competition with immobilised ligand | – | 1 µM | remaining binding | 80%
CNc1cccc2cc(C(=O)Nc3ccc(C(=O)O)cc3)c(=O)[nH]c12 | enzyme activity, inhibitor | – | 10 µM | inhibition | -5.3%
Cc1nn(CC(F)(F)F)cc1Nc1nccc(NCCc2cnc[nH]2)n1 | enzyme activity, inhibitor, radiometric | – | 1 µM | remaining activity | 104%
Cc1c(C(=O)O)cc(-c2ccc(C3CCNCC3)cc2)c2ccc(-c3ccc(C(F)(F)F)cc3)cc12 | binding, competition with immobilised ligand | – | 1 µM | remaining binding | 100%

Compound | test | system | conditions | quantity | result
Cc1nn(CC(F)(F)F)cc1Nc1ncc(C2CC2)c(NCCCNC(=O)C2CCC2)n1 | enzyme activity, inhibitor, radiometric | – | 1 µM | remaining activity | 93%
O=C1Nc2ccc(Cl)cc2C1=Cc1cc(Cl)c(O)c(Cl)c1 | cell-free assay | – | 0.5 µM | remaining signal | 79.7%
O=C(NCCCNc1ccnc(Nc2cccc(NC(=O)N3CCCC3)c2)n1)C1CCC1 | enzyme activity, inhibitor, radiometric | – | 1 µM | remaining activity | 82%
CNC(=O)c1cc(Oc2ccc(NC(=O)Nc3ccc(Cl)c(C(F)(F)F)c3)cc2)ccn1 | enzyme activity, inhibitor | – | 0.3 µM | inhibition | 28%
FC(F)(F)Oc1cccc(-c2cnc3ccc(-c4ccncc4)nn23)c1 | enzyme activity, inhibitor, radiometric | – | 5 µM | activity vs control | 99%
CN(C)C(=O)Cn1cc(-c2nc(C3(c4ccc(-c5cnc(N)nc5)cc4)CC3)no2)cn1 | cell-free assay, competition with immobilised ligand | – | 1 µM | remaining binding | 92%
Cc1ccc(C(=O)NCc2ccsc2)cc1C#Cc1cn(C(C)C)c2ncnc(N)c12 | enzyme activity, inhibitor | – | 1 µM | activity vs control | 99%
CS(=O)(=O)N1CCCC(NC(=O)[C@H](CCC2CCCCC2)NC(=O)c2ccc(CNC(=O)c3cnc4ccccn34)cc2)C1 (stereo partly shown) | cell-free assay, competition with immobilised ligand | – | 0.1 µM | remaining binding | 100%
Cc1ccc(NC(=O)c2ccc(C)c(C(F)(F)F)c2)cc1C#Cc1nn(C2CCC(O)CC2)c2ncnc(N)c12 (stereo not shown) | cell-free assay | – | 10 µM | remaining signal | 98%
CCCCN(CCCC)C(=O)CN1C[C@@H](c2cc(OC)c3c(c2)OCO3)[C@H](C(=O)O)[C@H]1CC(C)(C)CCC | cell-free assay, competition with immobilised ligand | – | 1 µM | remaining binding | 100%
Cc1cc(NC(=O)c2cccc3cc(-c4cccc5[nH]nc(N)c45)ccc23)ccc1F | enzyme activity, inhibitor | – | 0.1 µM | activity vs control | 94%
CC(=O)N1CCC(c2ccc(C(=O)NC3=NCCN3)cc2C(F)(F)F)CC1 | cell-free assay, competition with immobilised ligand | – | 1 µM | remaining binding | 100%
O=C(Nc1cccc(Nc2ncc(Br)c(NCCc3cnc[nH]3)n2)c1)N1CCCC1 | enzyme activity, inhibitor, radiometric | – | 1 µM | remaining activity | 5%
CC(=O)Nc1c(C(C)=O)c(=O)n(C)c2nc(-c3ccc(Cl)cc3Cl)c(-c3ccc(Cl)cc3)cc12 | cell-free assay, competition with immobilised ligand | – | 1 µM | remaining binding | 100%
Cc1nn(CC(F)(F)F)cc1Nc1ncc(Br)c(NCCc2cnc[nH]2)n1 | enzyme activity, inhibitor, radiometric | – | 1 µM | remaining activity | 55%
